The source made the active and inactive calls.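 The calls were made as follows: active = compounds that block at least half of the virus-caused cell damage; inactive = the rest.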
These compounds were tested on HEp-2 RSV Long CPE inhibition, luminescence (assay: antiviral activity against RSV Long – cell-based, HEp-2, luminescence, synthesized compounds, set 3, dose response (AID 492966)).
In short: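 Assay system: RSV Long-infected HEp-2 cells / Probe or stimulus: RSV Long, MOI 0.45 / Doses: 8-point twofold series, 50 to 0.39 µM final, 0.5% DMSO / Timing: compound and virus exposure six days at 37 °C / Detection: luminescence-based cytopathic effect measurement / Evaluation: % CPE inhibition and IC50 from bounded 4-parameter fit / Replication: each concentration tested in triplicate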

Structure (SMILES) | IC50
Cc1ccc(NC(=O)[C@@H]2CCCN2S(=O)(=O)c2cccc3cccnc23)cc1 | > 50 µM (inactive)
Cc1ccccc1NC(=O)[C@@H]1CCCN1S(=O)(=O)c1cccc2cccnc12 | 16.5 µM
O=C(Nc1ccc(Cl)cc1Cl)[C@@H]1CCCN1S(=O)(=O)c1cccc2cccnc12 | > 50 µM (inactive)
